Assay results as given in ChEMBL document CHEMBL4406820, “Novel reverse thia-analogs of fosmidomycin: Synthesis and antiplasmodial activity” (Eur J Med Chem, 2019).
pIC50: −log10 of the molar value. The source made the active and inactive calls. The calls are words filed in the database; no cut-off is given here.

How the values were obtained:
Plasmodium falciparum [1] = test: Antimalarial activity against asexual blood stages of Plasmodium falciparum 3D7 infected in human erythrocytes incubated for 3 days by ELISA; format: functional, organism-based; details: 3D7, 72 h
In short: (§1)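 Asexual blood-stage P. falciparum cultured in human erythrocytes; growth measured by HRP2 double-site sandwich ELISA. IC50 values are the mean of two independent double determinations.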

Plasmodium falciparum [2] = test: Antimalarial activity against asexual blood stages of Plasmodium falciparum Dd2 infected in human erythrocytes incubated for 3 days by ELISA; format: functional, organism-based; details: Dd2, 72 h; in short: as §1
[3] = target: T1, 1-deoxy-D-xylulose 5-phosphate reductoisomerase, apicoplastic (Plasmodium falciparum (isolate 3D7)) (UniProt Q8IKG4); test: Inhibition of recombinant Plasmodium falciparum IspC expressed in Escherichia coli using 1-deoxy-D-xylulose 5-phosphate as substrate preincubated for 2 days followed by substrate addition in presence of Tris HCL at pH 7.6 by photometric assay
T1 sequence (whole entry): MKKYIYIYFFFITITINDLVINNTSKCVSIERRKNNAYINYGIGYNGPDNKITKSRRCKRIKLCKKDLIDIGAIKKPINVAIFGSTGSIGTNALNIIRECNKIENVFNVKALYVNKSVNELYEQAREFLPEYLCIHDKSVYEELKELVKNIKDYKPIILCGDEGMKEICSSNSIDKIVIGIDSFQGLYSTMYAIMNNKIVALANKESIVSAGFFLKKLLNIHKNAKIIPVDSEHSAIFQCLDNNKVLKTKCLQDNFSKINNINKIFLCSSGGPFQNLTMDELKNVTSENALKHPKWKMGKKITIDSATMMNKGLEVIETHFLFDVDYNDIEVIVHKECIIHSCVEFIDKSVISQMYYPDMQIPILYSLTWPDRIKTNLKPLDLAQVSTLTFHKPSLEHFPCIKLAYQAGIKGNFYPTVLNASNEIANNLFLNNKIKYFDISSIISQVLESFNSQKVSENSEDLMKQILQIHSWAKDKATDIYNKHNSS
In short: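 Racemate or single enantiomer (0.6–0.7 mM) held in 100 mM Tris-HCl pH 7.6 with 0.02% NaN3 at 22–23 °C. Aliquots taken at 0, 24 and 48 h and frozen at −80 °C. All aliquots then assayed in parallel for IC50 against P. falciparum IspC: 340 nm NADPH read-out with 0.5 mM DXP.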

[4] = target: T1, 1-deoxy-D-xylulose 5-phosphate reductoisomerase, apicoplastic (Plasmodium falciparum (isolate 3D7)); test: Inhibition of recombinant Plasmodium falciparum IspC expressed in Escherichia coli using 1-deoxy-D-xylulose 5-phosphate as substrate preincubated for 7 days followed by substrate addition in presence of Tris HCL at pH 7.6 by photometric assay
[5] = target: T2, 1-deoxy-D-xylulose 5-phosphate reductoisomerase, apicoplastic (Plasmodium falciparum (isolate 3D7), UniProt Q8IKG4); test: Inhibition of recombinant Plasmodium falciparum IspC expressed in Escherichia coli using 1-deoxy-D-xylulose 5-phosphate as substrate by photometric assay
T2 sequence (Q8IKG4 whole entry): T1 sequence (whole entry)
In short: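 P. falciparum IspC expressed in E. coli. Reaction mix: 100 mM Tris-HCl pH 7.6, 5 mM MnCl2, 5 mM DTT, 0.5 mM NADPH, 0.02 U enzyme. Inhibitor tested as a 1:3 series from 200 to 0.003 µM. Started with 0.5 mM DXP; read at 340 nm, room temperature. IC50 calculated from at least eight data points; generally two to three independent determinations.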

[6] = target: T3, 1-deoxy-D-xylulose 5-phosphate reductoisomerase (Escherichia coli, UniProt W8T2T2); test: Inhibition of recombinant Escherichia coli IspC expressed in Escherichia coli M15 using 1-deoxy-D-xylulose 5-phosphate as substrate by photometric assay
T3 sequence (W8T2T2 whole entry): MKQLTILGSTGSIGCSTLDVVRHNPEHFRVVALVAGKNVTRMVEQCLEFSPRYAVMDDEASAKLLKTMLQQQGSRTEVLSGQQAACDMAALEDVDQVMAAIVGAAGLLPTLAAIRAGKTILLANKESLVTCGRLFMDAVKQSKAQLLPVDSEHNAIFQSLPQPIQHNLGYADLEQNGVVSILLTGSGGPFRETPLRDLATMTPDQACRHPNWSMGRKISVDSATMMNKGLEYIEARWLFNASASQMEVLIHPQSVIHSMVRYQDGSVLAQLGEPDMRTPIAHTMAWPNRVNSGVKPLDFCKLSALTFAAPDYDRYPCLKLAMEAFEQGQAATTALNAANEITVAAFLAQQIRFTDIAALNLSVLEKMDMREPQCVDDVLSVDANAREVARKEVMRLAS
In short: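 E. coli IspC, His-tagged, expressed in E. coli M15 pREP4 (IPTG 1 mM, 36 h at 20 °C) and purified by Ni2+-chelate chromatography to about 95% purity. Reaction mix: 100 mM Tris-HCl pH 7.6, 5 mM MnCl2, 5 mM DTT, 0.5 mM NADPH, 0.02 U enzyme. Inhibitor tested as a 1:3 series from 200 to 0.003 µM. Started with 0.5 mM DXP; NADPH consumption read at 340 nm, room temperature. IC50 fitted from at least eight points.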

[7] = target: T4, 1-deoxy-D-xylulose 5-phosphate reductoisomerase (Mycobacterium tuberculosis, UniProt P9WNS1); test: Inhibition of recombinant Mycobacterium tuberculosis IspC expressed in Escherichia coli M15 using 1-deoxy-D-xylulose 5-phosphate as substrate by photometric assay
T4 sequence (P9WNS1 whole entry): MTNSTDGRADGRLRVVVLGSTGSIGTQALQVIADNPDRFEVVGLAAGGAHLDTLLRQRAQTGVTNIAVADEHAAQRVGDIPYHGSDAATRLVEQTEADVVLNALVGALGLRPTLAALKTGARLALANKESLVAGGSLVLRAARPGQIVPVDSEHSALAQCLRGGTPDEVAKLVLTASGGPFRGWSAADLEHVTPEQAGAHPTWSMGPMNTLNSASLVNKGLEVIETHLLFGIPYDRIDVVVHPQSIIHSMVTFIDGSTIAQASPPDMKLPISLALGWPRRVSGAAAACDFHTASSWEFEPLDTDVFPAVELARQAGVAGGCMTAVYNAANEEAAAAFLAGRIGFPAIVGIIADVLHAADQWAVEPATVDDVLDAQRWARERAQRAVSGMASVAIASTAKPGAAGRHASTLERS

HeLa = test: Cytotoxicity against human HeLa cells assessed as reduction in cell viability incubated for 24 hrs by neutral red assay; format: cell-based
In short: (§2)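 Cytotoxicity on HeLa monolayers quantified spectrophotometrically, given as the mean of two independent double determinations. SI is HeLa IC50 divided by the P. falciparum 3D7 IC50.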

[8] = Selectivity index, ratio of IC50 for human HeLa cells to IC50 for Plasmodium falciparum 3D7; format: toxicity; details: read-out: Ratio IC50; in short: as §2
Acinetobacter baumannii [9] = test: Antimicrobial activity against Acinetobacter baumannii ATCC BAA747 incubated for 18 hrs by microbroth dilution assay; format: functional; details: ATCC BAA747, 18 h
Acinetobacter baumannii [10] = test: Antimicrobial activity against Acinetobacter baumannii ATCC BAA 1605 incubated for 18 hrs by microbroth dilution assay; format: functional; details: ATCC BAA 1605, 18 h
Escherichia coli [11] = test: Antimicrobial activity against Escherichia coli ATCC 25922 incubated for 18 hrs by microbroth dilution assay; format: functional; details: ATCC 25922, 18 h
Escherichia coli [12] = test: Antimicrobial activity against Escherichia coli ATCC BAA 2469 incubated for 18 hrs by microbroth dilution assay; format: functional; details: ATCC BAA 2469, 18 h
Klebsiella pneumoniae [13] = test: Antimicrobial activity against Klebsiella pneumoniae ATCC 13883 incubated for 18 hrs by microbroth dilution assay; format: functional; details: ATCC 13883, 18 h
Klebsiella pneumoniae [14] = test: Antimicrobial activity against Klebsiella pneumoniae ATCC 700603 incubated for 18 hrs by microbroth dilution assay; format: functional; details: ATCC 700603, 18 h
Pseudomonas aeruginosa = test: Antimicrobial activity against Pseudomonas aeruginosa ATCC 27853 incubated for 18 hrs by microbroth dilution assay; format: functional; details: ATCC 27853, 18 h
[15] = system: Mycobacterium tuberculosis; test: Antimycobacterial activity against Mycobacterium tuberculosis H37Rv incubated for 5 days by resazurin dye based assay; format: functional; details: 120 h
[16] = Stability of compound in pH 7.6 PBS buffer assessed as parent compound remaining incubated for 72 by HPLC analysis; format: physicochemical
In short: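 Compound dissolved at 1 mg/mL in phosphate buffer pH 7.6 (Ph. Eur.) and shaken at room temperature for 72 h. Samples at 0, 1, 3, 6, 24 and 72 h (n = 3) run by C18 reversed-phase HPLC with an acetonitrile/water gradient containing 0.1% TFA. Decomposition taken from the loss of peak area at 254 nm.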

[17] = Apparent permeability in human Caco2 cells by LC-MS/MS analysis; format: ADME, cell-based; details: Caco-2
In short: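 Compound applied to a polarized Caco2 monolayer. Concentrations measured over time by LC-MS/MS in donor medium, acceptor medium and cells; Papp calculated. Atenolol served as a reference compound.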

SMILES: CN(O)C(=O)CS[C@@H](c1ccccc1)P(=O)(O)O
- pIC50 (Plasmodium falciparum [1]): 7.06
- pIC50 (Plasmodium falciparum [2]): 6.85
- inhibition [3]: Active
- inhibition [4]: Active

SMILES: O=C(CSC(c1cc(F)cc(F)c1)P(=O)(O)O)NO (racemic)
- pIC50 [5]: 7.96
- pIC50 [6]: 7.89
- pIC50 [7]: 6.49
- pIC50 (Plasmodium falciparum [1]): 5.92
- pIC50 (Plasmodium falciparum [2]): 6.06
- pIC50 (HeLa): < 3.00
- selectivity ratio [8]: > 810
- MIC (Acinetobacter baumannii [9]): > 100 µM
- MIC (Acinetobacter baumannii [10]): > 100 µM
- MIC (Escherichia coli [11]): > 100 µM
- MIC (Escherichia coli [12]): > 100 µM
- MIC (Klebsiella pneumoniae [13]): > 100 µM
- MIC (Klebsiella pneumoniae [14]): > 100 µM
- MIC (Pseudomonas aeruginosa): > 100 µM
- MIC [15]: > 100 µM

SMILES: CN(O)C(=O)CS[C@H](c1ccccc1)P(=O)(O)O
- pIC50 (Plasmodium falciparum [1]): < 3.89
- pIC50 (Plasmodium falciparum [2]): < 3.89
- inhibition [3]: Active
- inhibition [4]: Active

SMILES: COc1cc(OC)cc(C(SCC(=O)N(C)O)P(=O)(O)O)c1 (racemic)
- pIC50 [5]: 7.70
- pIC50 [6]: 6.80
- pIC50 [7]: 5.36
- pIC50 (Plasmodium falciparum [1]): 6.80
- pIC50 (Plasmodium falciparum [2]): 6.74
- pIC50 (HeLa): < 3.00
- selectivity ratio [8]: > 6400
- MIC (Acinetobacter baumannii [9]): > 100 µM
- MIC (Acinetobacter baumannii [10]): > 100 µM
- MIC (Escherichia coli [11]): > 100 µM
- MIC (Escherichia coli [12]): > 100 µM
- MIC (Klebsiella pneumoniae [13]): > 100 µM
- MIC (Klebsiella pneumoniae [14]): > 100 µM
- MIC (Pseudomonas aeruginosa): > 100 µM
- MIC [15]: > 100 µM

SMILES: CN(O)C(=O)CSC(c1ccccc1)P(=O)(O)O (racemic)
- pIC50 (Plasmodium falciparum [1]): 6.72
- pIC50 (Plasmodium falciparum [2]): 6.59
- pIC50 (HeLa): < 3.00
- selectivity ratio [8]: > 37000
- Stability [16]: > 95%
- Papp [17]: 0.14 ×10⁻⁶ cm/s
- MIC (Acinetobacter baumannii [9]): > 100 µM
- MIC (Acinetobacter baumannii [10]): > 100 µM
- MIC (Escherichia coli [11]): > 100 µM
- MIC (Escherichia coli [12]): > 100 µM
- MIC (Klebsiella pneumoniae [13]): > 100 µM
- MIC (Klebsiella pneumoniae [14]): > 100 µM
- MIC (Pseudomonas aeruginosa): > 100 µM
- MIC [15]: > 100 µM

SMILES: COc1cc(OC)cc(C(SCC(=O)NO)P(=O)(O)O)c1 (racemic)
- pIC50 [5]: 7.62
- pIC50 [6]: 6.17
- pIC50 [7]: 4.36
- pIC50 (Plasmodium falciparum [1]): 6.48
- pIC50 (Plasmodium falciparum [2]): 6.57
- pIC50 (HeLa): < 3.00
- selectivity ratio [8]: > 3000
- MIC (Acinetobacter baumannii [9]): > 100 µM
- MIC (Acinetobacter baumannii [10]): > 100 µM
- MIC (Escherichia coli [11]): > 100 µM
- MIC (Escherichia coli [12]): > 100 µM
- MIC (Klebsiella pneumoniae [13]): > 100 µM
- MIC (Klebsiella pneumoniae [14]): > 100 µM
- MIC (Pseudomonas aeruginosa): > 100 µM
- MIC [15]: > 100 µM

SMILES: CN(O)C(=O)CSC(c1cc(F)cc(F)c1)P(=O)(O)O (racemic)
- pIC50 [5]: 7.89
- pIC50 [6]: 7.74
- pIC50 [7]: 6.96
- pIC50 (Plasmodium falciparum [1]): 6.82
- pIC50 (Plasmodium falciparum [2]): 6.89
- pIC50 (HeLa): < 3.00
- selectivity ratio [8]: > 6700
- MIC (Acinetobacter baumannii [9]): > 100 µM
- MIC (Acinetobacter baumannii [10]): > 100 µM
- MIC (Escherichia coli [11]): > 100 µM
- MIC (Escherichia coli [12]): > 100 µM
- MIC (Klebsiella pneumoniae [13]): > 100 µM
- MIC (Klebsiella pneumoniae [14]): > 100 µM
- MIC (Pseudomonas aeruginosa): > 100 µM
- MIC [15]: > 100 µM
